The source made the active and inactive calls. No cut-off for these calls is given here.
How the values were obtained:
[1] = target: T1, Signal transducer and activator of transcription 3 (Mus musculus, UniProt P42227); assay: Inhibition of STAT3 dimerization in mouse NIH3T3 cells expressing v-Src assessed as disruption of STAT3-STAT3: DNA complexation in nucleus after 30 mins by electrophoretic mobility shift assay; format: cell-based
Procedure, shortened: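 Nuclear extracts from NIH3T3/v-Src (constitutively active STAT3), equal total protein, pre-incubated 30 min at room temperature with increasing compound concentrations, then with radiolabelled hSIE probe; EMSA with densitometry quantification.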

[2] = target: Signal transducer and activator of transcription 3 (Mus musculus) (UniProt P42227); assay: Inhibition of STAT3 dimerization in v-Src transformed mouse NIH3T3 cells assessed as suppression of STAT3-DNA binding activity in nucleus at 100 uM after 6 hrs by electrophoretic mobility shift assay; format: cell-based
Sequence of Signal transducer and activator of transcription 3 (Mus musculus) (P42227 whole entry, the tested form may be a part): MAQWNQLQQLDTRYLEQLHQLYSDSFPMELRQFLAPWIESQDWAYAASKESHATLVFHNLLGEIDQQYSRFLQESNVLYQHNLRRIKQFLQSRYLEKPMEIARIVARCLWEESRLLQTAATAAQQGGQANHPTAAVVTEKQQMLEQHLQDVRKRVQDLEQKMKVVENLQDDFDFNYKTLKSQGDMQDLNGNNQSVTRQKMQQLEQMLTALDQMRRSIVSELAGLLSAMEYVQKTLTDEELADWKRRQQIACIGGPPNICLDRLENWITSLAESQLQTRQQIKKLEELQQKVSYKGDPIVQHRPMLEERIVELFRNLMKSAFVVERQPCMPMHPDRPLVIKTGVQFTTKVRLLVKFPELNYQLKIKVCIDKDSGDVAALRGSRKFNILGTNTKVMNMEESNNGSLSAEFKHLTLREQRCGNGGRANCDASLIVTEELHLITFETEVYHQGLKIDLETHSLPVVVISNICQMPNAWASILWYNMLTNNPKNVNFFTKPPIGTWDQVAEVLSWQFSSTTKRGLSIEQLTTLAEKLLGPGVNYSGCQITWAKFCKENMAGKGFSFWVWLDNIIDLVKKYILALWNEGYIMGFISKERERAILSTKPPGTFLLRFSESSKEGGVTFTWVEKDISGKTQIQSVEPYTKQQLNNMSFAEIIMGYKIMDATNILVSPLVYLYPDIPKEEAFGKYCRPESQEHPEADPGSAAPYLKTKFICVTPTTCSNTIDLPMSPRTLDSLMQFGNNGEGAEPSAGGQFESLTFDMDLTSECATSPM
Procedure, shortened: (§1)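 NIH3T3/v-Src cells treated with 100 μM compound for 6 or 24 h; nuclear extracts then tested for STAT3 DNA binding in vitro with radiolabelled hSIE probe by EMSA.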

[3] = target: T2, Signal transducer and activator of transcription 1 (Mus musculus, UniProt P42225); assay: Displacement of 5-carboxyfluorescein-GpYDKPHVL-NH2 from mouse recombinant His-tagged STAT1-SH2 domain expressed in Escherichia coli BL21 (DE3) by fluorescence polarization assay
T2 sequence (P42225 whole entry): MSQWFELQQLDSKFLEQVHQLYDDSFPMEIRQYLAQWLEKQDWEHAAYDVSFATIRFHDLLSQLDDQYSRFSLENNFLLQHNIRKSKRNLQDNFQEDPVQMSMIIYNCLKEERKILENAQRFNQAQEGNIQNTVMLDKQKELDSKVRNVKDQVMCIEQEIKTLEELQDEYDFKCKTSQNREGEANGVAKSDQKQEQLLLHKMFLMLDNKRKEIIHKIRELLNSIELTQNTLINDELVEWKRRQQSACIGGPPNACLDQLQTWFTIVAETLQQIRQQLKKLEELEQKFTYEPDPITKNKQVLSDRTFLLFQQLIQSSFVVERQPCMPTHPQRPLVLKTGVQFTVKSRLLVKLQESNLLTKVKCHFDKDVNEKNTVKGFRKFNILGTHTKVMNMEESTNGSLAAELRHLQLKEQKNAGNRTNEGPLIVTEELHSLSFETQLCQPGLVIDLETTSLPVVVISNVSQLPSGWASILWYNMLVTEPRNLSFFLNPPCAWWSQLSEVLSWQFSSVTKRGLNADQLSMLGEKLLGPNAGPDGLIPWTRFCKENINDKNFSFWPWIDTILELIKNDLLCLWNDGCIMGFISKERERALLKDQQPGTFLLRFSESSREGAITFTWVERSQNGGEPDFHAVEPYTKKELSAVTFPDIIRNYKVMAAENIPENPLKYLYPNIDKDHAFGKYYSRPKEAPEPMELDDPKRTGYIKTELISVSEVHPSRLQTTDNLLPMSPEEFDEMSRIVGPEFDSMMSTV
Procedure, shortened: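 His-tagged protein expressed in BL21(DE3), Ni-column purified. STAT1 80 nM incubated with serial inhibitor concentrations 60 min at 30 °C in 50 mM NaCl, 10 mM HEPES, 1 mM EDTA, 0.1% NP-40; 15 min equilibration at room temperature; 10 nM final probe added, 30 min room temperature, then FP read.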

[4] = target: Signal transducer and activator of transcription 3 (Mus musculus) (UniProt P42227); assay: Inhibition of STAT3 dimerization in v-Src transformed mouse NIH3T3 cells assessed as suppression of STAT3-DNA binding activity in nucleus at 100 uM after 24 hrs by electrophoretic mobility shift assay; format: cell-based; procedure, shortened: as §1
[5] = target: T1, Signal transducer and activator of transcription 3; assay: Displacement of 5-carboxyfluorescein-GpYLPQTV-NH2 from mouse recombinant His-tagged STAT3-SH2 domain expressed in Escherichia coli BL21 (DE3) by fluorescence polarization assay
Procedure, shortened: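 His-tagged protein expressed in BL21(DE3), Ni-column purified. STAT3 150 nM incubated with serial inhibitor concentrations 60 min at 30 °C in 50 mM NaCl, 10 mM HEPES, 1 mM EDTA, 0.1% NP-40; 15 min equilibration at room temperature; 10 nM final probe added, 30 min room temperature, then FP read.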

[6] = target: T1, Signal transducer and activator of transcription 3; assay: Inhibition of mouse recombinant SH2 domain of His-tagged full-length STAT3 by surface plasmon resonance assay
Procedure, shortened: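 Purified STAT3 captured on a HisCap sensor chip by injecting 50 μg/ml protein; inhibitors at various concentrations in 1X PBS, 0.5% DMSO running buffer passed over chip; association and dissociation rate constants recorded, their ratio taken as KD.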

Caco-2 = assay: Apparent permeability across apical to basolateral side in human Caco2 cells at 10 uM at pH 7.4 after 90 mins by LC/MS analysis; format: ADME, cell-based; conditions: caco-2, pH 7.4, […]
HL-60 = assay: Antiproliferative activity against human HL60 cells assessed as suppression of cell viability after 24 hrs by CyQuant cell viability assay; format: functional, cell-based; conditions: HL-60, 24 h
Procedure, shortened: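 Cells incubated 24 h with a range of inhibitor concentrations; HL-60 cells (no aberrant STAT3 signalling) run as control alongside DU145, Panc-1, NIH3T3/vSrc and breast cancer lines. Viability/growth read by CyQuant assay.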

NIH3T3 = assay: Antiproliferative activity against mouse NIH/3T3 cells assessed as suppression of cell viability at 50 uM after 24 hrs by CyQuant cell viability assay; format: functional
PANC-1 = assay: Antiproliferative activity against human PANC1 cells assessed as suppression of cell viability at 50 uM after 24 hrs by CyQuant cell viability assay; format: functional
Procedure, shortened: (§2)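 Cancer cells (human breast MDA-MB-231, pancreatic Panc-1, prostate DU-145) treated with a range of inhibitor concentrations, 30–50 μM, for 24 h. Growth and viability read by CyQuant cell proliferation/viability assay.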

MDA-MB-468 (human) = assay: Antiproliferative activity against human MDA-MB-468 cells assessed as suppression of cell viability at 50 uM after 24 hrs by CyQuant cell viability assay
DU-145 = assay: Antiproliferative activity against human DU145 cells assessed as suppression of cell viability at 50 uM after 24 hrs by CyQuant cell viability assay; format: functional; procedure, shortened: as §2
[7] = Metabolic stability in human Caco2 cells at 10 uM at pH 7.4 after 90 mins by LC/MS analysis; format: ADME, cell-based; conditions: Caco-2 cells, read-out: Stability
Procedure, shortened: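 Caco-2 monolayers grown on PET membrane inserts (1.0 µm pore) at 75,000 cells/cm² and used on day 25, fully polarized and differentiated. Compound at 10 μM final, non-gradient pH 7.4/7.4, 90 min. Samples analysed by narrow-window mass-extraction LC/QTof-MS for parent-compound peak areas. Percent recovered or transported calculated relative to the initial dosing concentration.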

T1 sequence (P42227 whole entry): as the sequence (P42227 whole entry, the tested form may be a part) above

| SMILES | IC50 [1] | Ki [5] | further results |
| --- | --- | --- | --- |
| CC(C)C[C@H](NC(=O)[C@H](Cc1ccc(OP(=O)(O)O)cc1)NC(=O)c1ccc(C#N)cc1)C(=O)Nc1cc(C(=O)NCc2ccccc2)cc(-c2ccc(C(N)=O)cc2)c1 | 5 µM | 9 µM | inhibition [2]: 50%; Ki [3]: 16.5 µM; Activity [4]: Active; Kd [6]: 0.205 µM |
| CC(C)C[C@H](NC(=O)[C@H](Cc1ccc(OP(=O)(O)O)cc1)NC(=O)c1ccc(C#N)cc1)C(=O)Nc1cc(C(=O)NCc2ccccc2)cc(-c2ccc(C#N)cc2)c1 | 60 µM | 36 µM |  |
| CC(C)C[C@H](NC(=O)[C@H](Cc1ccc(OP(=O)(O)O)cc1)NC(=O)c1ccc(C#N)cc1)C(=O)Nc1ccc(C(=O)NCc2ccccc2)c(-c2ccc(C#N)cc2)c1 | 33 µM | 11 µM |  |
| COC(=O)c1ccc(-c2cc(NC(=O)[C@H](CC(C)C)NC(=O)[C@H](Cc3ccc(OP(=O)(O)O)cc3)NC(=O)c3ccc(C#N)cc3)cc(C(=O)NCc3ccccc3)c2)cc1 | 112 µM | 25 µM |  |
| CC(C)C[C@H](NC(=O)[C@H](Cc1ccc(OP(=O)(O)O)cc1)NC(=O)c1ccc(C#N)cc1)C(=O)Nc1ccc(C(=O)NCc2ccccc2)c(-c2cccc(C#N)c2)c1 | 64 µM | 13 µM |  |
| CC(C)C[C@H](NC(=O)[C@H](Cc1ccc(OP(=O)(O)O)cc1)NC(=O)c1ccc(C#N)cc1)C(=O)Nc1cc(C(=O)NCc2ccccc2)cc(-c2cccc(C(N)=O)c2)c1 | 188 µM | 38 µM |  |
| COC(=O)c1cccc(-c2cc(NC(=O)[C@H](CC(C)C)NC(=O)[C@H](Cc3ccc(OP(=O)(O)O)cc3)NC(=O)c3ccc(C#N)cc3)cc(C(=O)NCc3ccccc3)c2)c1 | 66 µM | 23 µM |  |
| CC(C)C[C@H](NC(=O)[C@H](Cc1ccc(OP(=O)(O)O)cc1)NC(=O)c1ccc(C#N)cc1)C(=O)Nc1cc(C(=O)NCc2ccccc2)cc(-c2cccc(C#N)c2)c1 | 92 µM | 18 µM |  |
| CC(C)C[C@H](NC(=O)[C@H](Cc1ccc(OP(=O)(O)O)cc1)NC(=O)c1ccc(C#N)cc1)C(=O)Nc1ccc(C(=O)NCc2ccccc2)c(-c2ccc(C(N)=O)cc2)c1 | 73.1 µM | 5 µM | inhibition [2]: > 80%; Papp (Caco-2): < 0.5 ×10⁻⁶ cm/s; Ki [3]: 6.3 µM; Activity [4]: Active; IC50 (HL-60): > 200 µM; Activity (NIH3T3): 50%; Activity (PANC-1): 50%; Activity (MDA-MB-468 (human)): 50%; Kd [6]: 0.9 µM; Activity (DU-145): 50% |
| COC(=O)c1cccc(-c2cc(NC(=O)[C@H](CC(C)C)NC(=O)[C@H](Cc3ccc(OP(=O)(O)O)cc3)NC(=O)c3ccc(C#N)cc3)ccc2C(=O)NCc2ccccc2)c1 | 40 µM | 10 µM |  |
| CC(C)C[C@H](NC(=O)[C@H](Cc1ccc(OP(=O)(O)O)cc1)NC(=O)c1ccc(C#N)cc1)C(=O)Nc1ccc(C(=O)NCc2ccccc2)c(-c2cccc(C(N)=O)c2)c1 | 62 µM | 15 µM |  |
| CC(C)C[C@H](NC(=O)[C@H](Cc1ccc(O)cc1)NC(=O)c1ccc(C#N)cc1)C(=O)Nc1cc(C(=O)NCc2ccccc2)cc(-c2ccc(C(N)=O)cc2)c1 | 190 µM |  | Activity [2]: inactive; remaining at […], 10 µM [7]: 36%; Papp (Caco-2): > 0.5 ×10⁻⁶ cm/s; Activity [4]: inactive; Kd [6]: 17 µM |
| COC(=O)c1ccc(-c2cc(NC(=O)[C@H](CC(C)C)NC(=O)[C@H](Cc3ccc(OP(=O)(O)O)cc3)NC(=O)c3ccc(C#N)cc3)ccc2C(=O)NCc2ccccc2)cc1 | > 200 µM | 26 µM |  |
| CC(C)C[C@H](NC(=O)[C@H](Cc1ccc(O)cc1)NC(=O)c1ccc(C#N)cc1)C(=O)Nc1ccc(C(=O)NCc2ccccc2)c(-c2ccc(C(N)=O)cc2)c1 | 103 µM |  | Activity [2]: Active; remaining at […], 10 µM [7]: 52%; Papp (Caco-2): > 0.5 ×10⁻⁶ cm/s; Activity [4]: Active; Kd [6]: 12 µM |

— ChEMBL document CHEMBL1681633, “Design, synthesis, and in vitro characterization of novel hybrid peptidomimetic inhibitors of STAT3 protein” (Bioorg Med Chem, 2011)
